Columns and labels:
JCPyV [1] = test: NCC drug screen, In-Cell Western; format: cell-based, JC polyomavirus; conditions: inhibitor 10 μM, SVGA cells, MOI = 0.5 FFU/cell, 72 h, VP1 ICW
JCPyV [2] = test: JCPyV infection by ICW assay; format: cell-based, JC polyomavirus; conditions: for % JCPyV infection (ICW, TAg): MOI = 1 FFU/cell, 48 h, vs DMSO control (Fig. 2); for JCPyV infection (ICW validation of screen hits): cell type not stated, data not shown
JCPyV [3] = test: JCPyV infection by FFU infectivity assay; format: cell-based, JC polyomavirus; conditions: 48 h, vs DMSO control
SV40 [4] = test: SV40 infection by FFU infectivity assay; format: cell-based, simian virus 40; conditions: Vero cells, MOI = 1 FFU/cell, 48 h
pERK = pERK assay by ICW; format: cell-based; conditions: 24 h treatment, no virus
SVGA cells = test: MTS cell viability assay, SVGA cells; format: cell-based, human
HEK-2C cells = test: MTS cell viability assay, HEK-2C cells; format: cell-based
Vero cells = test: MTS cell viability assay, Vero cells; format: cell-based, African green monkey; conditions: vs DMSO control
RPTEC = test: MTS cell viability assay, RPTEC; format: cell-based, human; conditions: RPTEC 48 h, vs DMSO control
HeLa cells = test: MTS cell viability assay, HeLa cells; format: cell-based; conditions: HeLa 24 h, vs DMSO control
BKPyV = BKPyV infection by FFU infectivity assay; format: cell-based, BK polyomavirus; conditions: Vero cells, MOI = 4 FFU/cell, 72 h
In short: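 Vero E6 cells at 70% confluence were pre-treated 1 h at 37°C with test compound in 10% DMEM (triplicate wells). Infection ran 2 h at 37°C without compound, then cells were refed with compound-containing DMEM for 72 h. Cells were PFA-fixed and stained for VP1 (1:40) with DAPI. % infection was VP1+ cells over DAPI+ cells per 20X field, 5 fields/well.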

SARS-CoV-2 [5] = format: cell-based; conditions: Vero cells, TCID50 = 0.025/cell, 24 h
reovirus [6] = test: Reovirus infection by FFU infectivity assay; format: cell-based; conditions: HeLa cells, MOI = 300 FFU/cell, 24 h
In short: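 HeLa cells at 70% confluence were pre-treated 1 h at 37°C with test compound in 10% DMEM (triplicate wells). Infection ran 1 h at RT without compound, then cells were refed with compound-containing DMEM for 24 h at 37°C. Cells were PFA-fixed and stained with reovirus antisera (1:500), anti-rabbit secondary and DAPI. % infection was positive over DAPI+ cells per 10X field, 5 fields/well.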

JCPyV [7] = test: JCPyV-647 attachment by flow cytometry; format: cell-based, JC polyomavirus; conditions: HEK-2C cells pre-treated 1 h, virus on ice 1 h, vs DMSO
JCPyV [8] = test: JCPyV infectious clone transfection, VP1+ nuclei by FFU assay; format: cell-based, JC polyomavirus; conditions: SVGA cells, TFP 15 μM, day 3 or day 7
In short: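 SVGA cells at 50% confluence were pre-treated 1 h at 37°C with test compound or DMSO. They were transfected with 2 μg/well linearized JC pUC19 (pUC19 control) using Fugene 6 (1.5 μl:1 μg DNA) with compound present. Medium was replaced with 10% MEM after 6 h. Cells were fixed and stained for VP1 (1:40). % VP1+ nuclei was VP1+ over DAPI+ cells at 10X, 5 fields/well.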

reovirus [9] = conditions: ref Mainou, Zamora et al. 2013; cited from earlier work
SARS-CoV-2 [10] = conditions: ref Yuan, Dong et al. 2022; cited from earlier work
[11] = ref Kang, Hong et al. 2017; cited from earlier work
SV40 [12] = conditions: ref Dobson, Mankouri and Whitehouse 2020; cited from earlier work
MCPyV = conditions: ref Dobson, Mankouri and Whitehouse 2020; cited from earlier work
[13] = HEK-2C cells, MOI = 0.5 FFU/cell
[14] = primary RPTECs, MOI = 2 FFU/cell
[15] = SVGA 48 h, MTS, vs DMSO control
[16] = HEK-2C 48 h, MTS, vs DMSO control

COC(=O)C1=C(C)NC(C)=C(C(=O)OC)C1c1ccccc1[N+](=O)[O-] [Nifedipine]
JCPyV infection in NCC drug screen (hit by normalized z-score) (JCPyV [1]): hits
% JCPyV infection (ICW, TAg) (JCPyV [2]; HEK-2C cells): significant reduction
% JCPyV infection (FFU, TAg) (JCPyV [3]; [13]): significantly reduced JCPyV infection
% JCPyV infection (FFU, TAg) (JCPyV [3]; SVGA cells, MOI = 1 FFU/cell): did not reduce JCPyV infection
% JCPyV infection (FFU, TAg) (JCPyV [3]; [14]): significantly reduced JCPyV infection
% SV40 infection (FFU, VP1) (SV40 [4]): did not reduce SV40 infection
% pERK expression (ICW) (pERK; HEK-2C cells): significant reduction in pERK levels
% pERK expression (ICW) (pERK; SVGA cells): significant reduction in pERK levels

COCCOC(=O)C1=C(C)NC(C)=C(C(=O)OC(C)C)C1c1cccc([N+](=O)[O-])c1 (stereo not drawn) [Nimodipine]
JCPyV infection in NCC drug screen (hit by normalized z-score) (JCPyV [1]): hits
% JCPyV infection (ICW, TAg) (JCPyV [2]; HEK-2C cells): modestly reduced
% JCPyV infection (ICW, TAg) (JCPyV [2]; SVGA cells): modestly reduced
% JCPyV infection (FFU, TAg) (JCPyV [3]; SVGA cells, MOI = 1 FFU/cell): did not significantly reduce JCPyV infection

CN1CCN(CCCN2c3ccccc3Sc3ccc(C(F)(F)F)cc32)CC1 [TFP, trifluoperazine]
JCPyV infection in NCC drug screen (hit by normalized z-score) (JCPyV [1]): hits
Concentration with % Viability < 80% (SVGA cells; [15]): 30 µM
Concentration with % Viability ≥ 90% (SVGA cells; [15]): 20 µM
Concentration with % Viability ≥ 100% (SVGA cells; SVGA 7 days, MTS, vs DMSO control): 15 µM
Concentration with % Viability < 80% (HEK-2C cells; [16]): 30 µM
Concentration with % Viability ≥ 85% (HEK-2C cells; [16]): 20 µM
Concentration with % Viability ≥ 100% (HEK-2C cells; [16]): 7.5 µM
Concentration with % Viability ≥ 100% (Vero cells; Vero 24 h): 10 µM
Concentration with % Viability ≥ 100% (Vero cells; Vero 48 h): 20 µM
Concentration with % Viability < 80% (Vero cells; Vero 72 h): 30 µM
Concentration with % Viability ≥ 100% (Vero cells; Vero 72 h): 15 µM
Concentration with % Viability ≥ 90% (RPTEC): 7.5 µM
Concentration with % Viability ≥ 95% (RPTEC): 5 µM
Concentration with % Viability < 80% (HeLa cells): 15 µM
Concentration with % Viability ≥ 80% (HeLa cells): 10 µM
Concentration with % Viability ≥ 100% (HeLa cells): 7.5 µM
% JCPyV infection (ICW, TAg) (JCPyV [2]; HEK-2C cells): significant reduction in JCPyV infection
% JCPyV infection (ICW, TAg) (JCPyV [2]; SVGA cells): significant reduction in JCPyV infection
% JCPyV infection (FFU, TAg) (JCPyV [3]; [13]): significant reduction of JCPyV infection
% JCPyV infection (FFU, TAg) (JCPyV [3]; SVGA cells, MOI = 1 FFU/cell): significant reduction of JCPyV infection
% JCPyV infection (FFU, TAg) (JCPyV [3]; [14]): significantly reduced JCPyV infection
% SV40 infection (FFU, VP1) (SV40 [4]): significantly reduced
% BKPyV infection (FFU) (BKPyV): significantly reduced
% SARS-CoV-2 infection (FFU, NP) (SARS-CoV-2 [5]): dramatically impaired SARS-CoV-2 infection
% reovirus infection (FFU) (reovirus [6]): not impacted
JCPyV attachment (JCPyV-647, flow cytometry) (JCPyV [7]): no significant difference in JCPyV attachment
% VP1+ nuclei after transfection of JCPyV infectious clone (JCPyV [8]): modest reduction in JCPyV VP1+ cells
reovirus infection (reovirus [9]): not impacted
SARS-CoV-2 infection (SARS-CoV-2 [10]): inhibited
crossing the blood-brain barrier [11]: capable of crossing the blood-brain barrier

COc1ccc2cc1Oc1ccc(cc1)C[C@H]1c3cc(c(OC)cc3CCN1C)Oc1c(OC)c(OC)cc3c1[C@H](C2)N(C)CC3 [Tetrandrine]
Concentration with % Viability ≥ 100% (SVGA cells; human, 48 h): 10 µM
Concentration with % Viability < 80% (HEK-2C cells; human, 48 h): 10 µM
Concentration with % Viability ≥ 90% (HEK-2C cells; human, 48 h): 7 µM
Concentration with % Viability ≥ 95% (HEK-2C cells; human, 48 h): 1 µM
% JCPyV infection (ICW, TAg) (JCPyV [2]; HEK-2C cells): significant reduction in infection
% JCPyV infection (ICW, TAg) (JCPyV [2]; SVGA cells): slight, but not statistically significant, increase
% JCPyV infection (FFU, TAg) (JCPyV [3]; [13]): significantly impaired
% JCPyV infection (FFU, TAg) (JCPyV [3]; SVGA cells, MOI = 1 FFU/cell): not impacted
% SV40 infection (FFU, VP1) (SV40 [4]): potently inhibited
% pERK expression (ICW) (pERK; HEK-2C cells): reduction in pERK levels
% pERK expression (ICW) (pERK; SVGA cells): dramatic increase in pERK
SV40 infection (SV40 [12]): drastically reduced
MCPyV infection (MCPyV): drastically reduced

COc1ccc(CCN(C)CCCC(C#N)(c2ccc(OC)c(OC)c2)C(C)C)cc1OC (stereo not drawn) [Verapamil]
SV40 infection (SV40 [12]): reduces
MCPyV infection (MCPyV): reduces

NCCCCCCNS(=O)(=O)c1cccc2c(Cl)cccc12 [W-7]
% JCPyV infection (ICW, TAg) (JCPyV [2]; HEK-2C cells): decreased JCPyV infection
% JCPyV infection (ICW, TAg) (JCPyV [2]; SVGA cells): decreased JCPyV infection
% JCPyV infection (FFU, TAg) (JCPyV [3]; [13]): significant reduction of JCPyV infection
% JCPyV infection (FFU, TAg) (JCPyV [3]; SVGA cells, MOI = 1 FFU/cell): significant reduction of JCPyV infection
% SV40 infection (FFU, VP1) (SV40 [4]): significantly reduced
% BKPyV infection (FFU) (BKPyV): significantly reduced
% SARS-CoV-2 infection (FFU, NP) (SARS-CoV-2 [5]): dramatically impaired SARS-CoV-2 infection

O=C1CN(/N=C/c2ccc(-c3ccc([N+](=O)[O-])cc3)o2)C(O)=N1 [dantrolene sodium]
JCPyV infection in NCC drug screen (hit by normalized z-score) (JCPyV [1]): hits
JCPyV infection (ICW validation of screen hits) (JCPyV [2]): did not significantly reduce infection

Fc1ccc(C(c2ccc(F)cc2)N2CCN(C/C=C/c3ccccc3)CC2)cc1 [flunarizine, Flunarizine]
% JCPyV infection (ICW, TAg) (JCPyV [2]; HEK-2C cells): No significant change in infection
% JCPyV infection (ICW, TAg) (JCPyV [2]; SVGA cells): No significant change in infection
MCPyV infection (MCPyV): blocks infection

CCOC(=O)C1=C(C)NC(C)=C(C(=O)OC)C1c1cccc([N+](=O)[O-])c1 (stereo not drawn) [nitrendipine, Nitrendipine]
% JCPyV infection (FFU, TAg) (JCPyV [3]; SVGA cells, MOI = 1 FFU/cell): did not significantly reduce JCPyV infection

CC1(C)O[C@@H]2[C@@H](CO[C@@]3(COS(N)(=O)=O)OC(C)(C)O[C@@H]23)O1 [topiramate]
JCPyV infection in NCC drug screen (hit by normalized z-score) (JCPyV [1]): hits
JCPyV infection (ICW validation of screen hits) (JCPyV [2]): did not significantly reduce infection

From publication PMC10922812 (Antiviral research, 2024)
